This passage reports EC50 results from ChEMBL document CHEMBL1150117, “Two new subergane-based sesquiterpenes from a Taiwanese Gorgonian coral Subergorgia suberosa” (2002).

Experiment [1] deals with KB. The experiment is described as follows: Cytotoxicity against human KB cells after 4 hrs by MTT assay. The format is functional. To be noted: read-out: ED50 (the source's name). The method in brief: (§1)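 KB and HeLa cells from ATCC; growth inhibition read by MTT colorimetric method; ED50 in μg/mL.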
Experiment [2] relates to HeLa. Nature of the experiment: Cytotoxicity against human HeLa cells after 4 hrs by MTT assay. The format is functional. To be noted: read-out: ED50 (the source's name). The method in brief:
as §1
Background: Tetrazolium assays rely on reduction of a dye to a coloured formazan, in cell work by metabolically active cells.

Converted amounts (≈) assume the structure as drawn. Where only a bound is given, the exact number is not on record here.

As for `C[C@@H]1CC(=O)[C@@]23[C@@H](C)C(C(=O)O)=C[C@]2(C)CC[C@@H]13` [SUBERGORGIC ACID], the EC50 in experiment [1] and in experiment [2] was > 10 µg/mL in each case.

Take `C[C@@H]1C(CO)=C[C@@]2(C)CC[C@@H]3[C@@H](C)CC[C@@]132` [SUBERGORGIOL]: the EC50 in experiment [1] and in experiment [2] was > 10 µg/mL throughout.

As for `COC(=O)C1=C[C@@]2(C)CC[C@@H]3[C@@H](C)CC(=O)[C@@]32[C@@H]1C` [SUBERGORGIC ACID METHYL ESTER], the EC50 in experiment [1] stood at 4.3 µg/mL (≈ 16.4 µM).

With `CC(=O)O[C@H]1C[C@H](C)[C@H]2CC[C@]3(C)C=C(C(=O)O)[C@@H](C)[C@]123`, the EC50 in experiment [1] and in experiment [2] was > 10 µg/mL each time.

Turning to `C[C@@H]1C(C(=O)O)=C[C@@]2(C)CC[C@@H]3[C@@H](C)C[C@H](O)[C@@]132`, the EC50 in experiment [1] and in experiment [2] was > 10 µg/mL throughout.

Consider `COC(=O)C1=C[C@@]2(C)CC[C@@H]3[C@@H](C)C[C@H](OC(C)=O)[C@@]32[C@@H]1C`, for which the EC50 in experiment [1] and in experiment [2] was > 10 µg/mL each time.
